Active and inactive are the calls of the source. No cut-off for these calls is given here.
Columns and labels:
[1] = system: Saccharomyces cerevisiae; assay: Growth inhibition of UFD2-deficient Saccharomyces cerevisiae YDL190C mutant at 20 ug/disc after 24 to 48 hrs by agar diffusion assay; type: functional; conditions: read-out: DIZ
In short: (§1)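 S. cerevisiae deletion mutants or wild type grown on YPD, seeded into liquid agar medium at an optical density of 0.1. 6 mm paper discs soaked with methanolic compound solution were placed on the plates and incubated at 30 °C. Growth was checked after 1 and 2 days, and the inhibition zone diameter was recorded in mm.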

[2] = system: Saccharomyces cerevisiae; assay: Growth inhibition of GTT2-deficient Saccharomyces cerevisiae YLL060C mutant at 20 ug/disc after 24 to 48 hrs by agar diffusion assay; type: functional; conditions: read-out: DIZ; in short: as §1
[3] = system: Saccharomyces cerevisiae; assay: Growth inhibition of SOD2-deficient Saccharomyces cerevisiae YHR008C mutant at 20 ug/disc 24 to 48 hrs by agar diffusion assay; type: functional; conditions: read-out: DIZ; in short: as §1
[4] = system: PtK2; assay: Induction of oxidative stress in potoroo PtK2 cells assessed as change in microtubular network after 24 hrs by immunofluorescence microscopic analysis; type: functional, cell-based; conditions: Potorous tridactylus
In short: (§2)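 PtK2 cells were grown on coverslips and treated once semi-confluent, for 24 h. Cells were fixed with 3.7% paraformaldehyde followed by 0.1% Triton X-100, or with cold methanol/acetone 50:50. Primary and secondary antibodies were applied for 45 min each: anti-GRP94 for ER, anti-α-tubulin. Actin was stained with phalloidin and nuclei with DAPI. Imaging was by fluorescence microscopy with a CCD camera.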

[5] = system: PtK2; assay: Induction of oxidative stress in potoroo PtK2 cells assessed as reduction in actin stress fibres after 24 hrs by immunofluorescence microscopic analysis; type: functional, cell-based; conditions: Potorous tridactylus; in short: as §2
[6] = system: PtK2; assay: Induction of oxidative stress in potoroo PtK2 cells assessed as reduction in cell adhesion after 24 hrs by immunofluorescence microscopic analysis; type: functional, cell-based; conditions: Potorous tridactylus; in short: as §2
[7] = system: PtK2; assay: Induction of oxidative stress in potoroo PtK2 cells assessed as hole in the endoplasmic reticulum after 24 hrs by immunofluorescence microscopic analysis; type: functional, cell-based; conditions: Potorous tridactylus; in short: as §2
[8] = system: PtK2; assay: Induction of oxidative stress in potoroo PtK2 cells assessed as change in cell morphology after 24 hrs by immunofluorescence microscopic analysis; type: functional, cell-based; conditions: Potorous tridactylus; in short: as §2
[9] = Cytotoxicity against human PHF cells after 24 hrs by MTT assay; type: cell-based
In short: (§3)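 MTT assay. Cells were seeded at 50,000 cells/mL in medium with 10% fetal calf serum and grown for two days at 37 °C, 10% CO2. Serial dilutions of compound were then added for 24 h. MTT was added (final 0.5 mg/mL) for 2 h, and the formazan was pelleted, washed, dissolved in isopropanol with 0.4% HCl and read at 590 nm. IC50 is the concentration giving 50% of untreated-control absorbance, taken from dose-response curves; mean of two parallel experiments.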

[10] = system: A-431; assay: Cytotoxicity against human A431 cells after 24 hrs by MTT assay; type: functional, cell-based; conditions: A-431, 24 h; in short: as §3
[11] = system: MCF7; assay: Cytotoxicity against human MCF7 cells after 24 hrs by MTT assay; type: functional, cell-based; conditions: MCF7, 24 h; in short: as §3
[12] = system: MDA-MB-468; assay: Cytotoxicity against human MDA-MB-468 cells; type: functional
[13] = system: UO-31; assay: Cytotoxicity against human UO31 cells; type: functional
[14] = system: PC-3; assay: Cytotoxicity against human PC3 cells; type: functional
[15] = system: RXF 393; assay: Cytotoxicity against human RXF393 cells; type: functional
[16] = system: ACHN; assay: Cytotoxicity against human ACHN cells; type: functional
[17] = system: OVCAR-8; assay: Cytotoxicity against human OVCAR8 cells; type: functional
[18] = system: NCI/ADR-RES; assay: Cytotoxicity against human NCI/ADR-RES cells; type: functional
[19] = system: OVCAR-4; assay: Cytotoxicity against human OVCAR4 cells; type: functional
[20] = system: OVCAR-5; assay: Cytotoxicity against human OVCAR5 cells; type: functional
[21] = system: SK-MEL-28; assay: Cytotoxicity against human SK-MEL-28 cells; type: functional
[22] = system: MDA-MB-435; assay: Cytotoxicity against human MDA-MB-435 cells; type: functional
[23] = system: Malme-3M; assay: Cytotoxicity against human MALME-3M cells; type: functional
[24] = system: M14; assay: Cytotoxicity against human M14 cells; type: functional
[25] = system: U-251; assay: Cytotoxicity against human U251 cells; type: functional
[26] = system: LOX IMVI; assay: Cytotoxicity against human LOXIMVI cells; type: functional
[27] = system: SNB-75; assay: Cytotoxicity against human SNB75 cells; type: functional
[28] = system: SF-268; assay: Cytotoxicity against human SF268 cells; type: functional
[29] = system: SF-295; assay: Cytotoxicity against human SF295 cells; type: functional
[30] = system: HCT-15; assay: Cytotoxicity against human HCT15 cells; type: functional
[31] = system: NCI-H226; assay: Cytotoxicity against human NCI-H226 cells; type: functional
[32] = system: A549; assay: Cytotoxicity against human A549 cells; type: functional
[33] = system: EKVX; assay: Cytotoxicity against human EKVX cells; type: functional
[34] = system: HOP-62; assay: Cytotoxicity against human HOP62 cells; type: functional
[35] = system: RPMI-8226; assay: Cytotoxicity against human RPMI8226 cells; type: functional
[36] = system: MOLT-4; assay: Cytotoxicity against human MOLT4 cells; type: functional
[37] = system: HL-60; assay: Cytotoxicity against human HL60 cells; type: functional
[38] = system: K562; assay: Cytotoxicity against human K562 cells; type: functional
[39] = system: CCRF-CEM; assay: Cytotoxicity against human CCRF-CEM cells; type: functional
[40] = read-out: pLC50 (the source's name) (converted)

CC1=C(SCCC(=O)OC(C[Se]C2=C(C)C(=O)c3ccccc3C2=O)C(=O)NCCCCCC(=O)OCc2ccccc2)C(=O)c2ccccc2C1=O (stereo not given)
zone of inhibition at 20 µg/disc [1]: 0 mm | zone of inhibition at 20 µg/disc [2]: 12 mm | zone of inhibition at 20 µg/disc [3]: 15 mm | Activity [4]: inactive | Activity [5]: Active | Activity [6]: Active | Activity [7]: Active | Activity [8]: Active | IC50 [9]: 5 µM | IC50 [10]: 6 µM | IC50 [11]: 10 µM | GI50 [12]: 3.02 µM | LC50 [12]: 37.2 µM | TGI ([12]; read-out: pTGI (converted)): 8.51 µM | GI50 [13]: 2.51 µM | LC50 [13]: 50.1 µM | TGI ([13]; read-out: pTGI (converted)): 15.1 µM | GI50 [14]: 2.57 µM | LC50 [14]: 55 µM | TGI ([14]; read-out: pTGI (converted)): 9.12 µM | GI50 [15]: 14.8 µM | LC50 [15]: 53.7 µM | TGI ([15]; read-out: pTGI (converted)): 28.2 µM | GI50 [16]: 12 µM | LC50 [16]: 63.1 µM | TGI ([16]; read-out: pTGI (converted)): 27.5 µM | GI50 [17]: 4.17 µM | LC50 [17]: 50.1 µM | TGI ([17]; read-out: pTGI (converted)): 15.1 µM | GI50 [18]: 4.57 µM | CC50 [18, 40]: 81.3 µM | TGI ([18]; read-out: pTGI (converted)): 18.2 µM | GI50 [19]: 12.3 µM | LC50 [19]: 51.3 µM | TGI ([19]; read-out: pTGI (converted)): 25.1 µM | GI50 [20]: 5.01 µM | LC50 [20]: 61.7 µM | TGI ([20]; read-out: pTGI (converted)): 18.6 µM | GI50 [21]: 11.7 µM | LC50 [21]: 51.3 µM | TGI ([21]; read-out: pTGI (converted)): 24.5 µM | GI50 [22]: 2.14 µM | LC50 [22]: 49 µM | TGI ([22]; read-out: pTGI (converted)): 12.9 µM | GI50 [23]: 2.09 µM | LC50 [23]: 56.2 µM | TGI ([23]; read-out: pTGI (converted)): 6.92 µM | GI50 [24]: 2 µM | LC50 [24]: 8.91 µM | TGI ([24]; read-out: pTGI (converted)): 4.27 µM | GI50 [25]: 4.07 µM | LC50 [25]: 46.8 µM | TGI ([25]; read-out: pTGI (converted)): 13.5 µM | GI50 [26]: 2.75 µM | LC50 [26]: 69.2 µM | TGI ([26]; read-out: pTGI (converted)): 11.5 µM | GI50 [27]: 11.5 µM | LC50 [27]: 49 µM | TGI ([27]; read-out: pTGI (converted)): 24 µM | GI50 [28]: 7.41 µM | LC50 [28]: 44.7 µM | TGI ([28]; read-out: pTGI (converted)): 20 µM | GI50 [29]: 2.51 µM | LC50 [29]: 97.7 µM | TGI ([29]; read-out: pTGI (converted)): 8.71 µM | GI50 [30]: 6.61 µM | LC50 [30]: 58.9 µM | TGI ([30]; read-out: pTGI (converted)): 21.4 µM | GI50 [31]: 19.5 µM | CC50 [31, 40]: > 100 µM | TGI ([31]; read-out: pTGI (converted)): 51.3 µM | GI50 [32]: 3.98 µM | LC50 [32]: > 100 µM | TGI ([32]; read-out: pTGI (converted)): 11.5 µM | GI50 [33]: 3.63 µM | LC50 [33]: 58.9 µM | TGI ([33]; read-out: pTGI (converted)): 17.8 µM | GI50 [34]: 3.8 µM | LC50 [34]: 39.8 µM | TGI ([34]; read-out: pTGI (converted)): 14.5 µM | GI50 [35]: 2.63 µM | LC50 [35]: > 100 µM | TGI ([35]; read-out: pTGI (converted)): 7.76 µM | GI50 [36]: 4.07 µM | LC50 [36]: > 100 µM | TGI ([36]; read-out: pTGI (converted)): > 100 µM | GI50 [37]: 3.09 µM | LC50 [37]: > 100 µM | TGI ([37]; read-out: pTGI (converted)): 8.51 µM | GI50 [38]: 3.02 µM | LC50 [38]: > 100 µM | TGI ([38]; read-out: pTGI): > 100 µM | GI50 [39]: 2.82 µM | LC50 [39]: > 100 µM | TGI ([39]; read-out: pTGI): > 100 µM

— ChEMBL document CHEMBL2177069, “Novel peptidomimetic compounds containing redox active chalcogens and quinones as potential anticancer agents” (Eur J Med Chem, 2012)
